The target in experiment [1] is Vascular endothelial growth factor receptor 2 (Homo sapiens, UniProt P35968). The experiment can be described thus: Inhibition of human recombinant VEGFR2. Summed up:
(§1)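 Recombinant human tyrosine kinases (EPHB4, TIE2, VEGF-R2, VEGF-R3), expressed in Sf9 insect cells as GST- or His-fusions, with poly(Glu,Tyr) 4:1 as substrate. Conditions: 1 µM [γ-33P]ATP, pH 7.5 HEPES buffer with Mg/Mn, DTT and vanadate, 30 °C for 80 min, 1% DMSO. Ten concentrations were tested and IC50 came from scintillation counting of incorporated 33P.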

The target of experiment [2] is Vascular endothelial growth factor receptor 3 (Homo sapiens, UniProt P35916). Nature of the experiment: Inhibition of human recombinant VEGFR3. In outline: as §1
Vascular endothelial growth factor receptor 3, sequence (P35916 whole entry): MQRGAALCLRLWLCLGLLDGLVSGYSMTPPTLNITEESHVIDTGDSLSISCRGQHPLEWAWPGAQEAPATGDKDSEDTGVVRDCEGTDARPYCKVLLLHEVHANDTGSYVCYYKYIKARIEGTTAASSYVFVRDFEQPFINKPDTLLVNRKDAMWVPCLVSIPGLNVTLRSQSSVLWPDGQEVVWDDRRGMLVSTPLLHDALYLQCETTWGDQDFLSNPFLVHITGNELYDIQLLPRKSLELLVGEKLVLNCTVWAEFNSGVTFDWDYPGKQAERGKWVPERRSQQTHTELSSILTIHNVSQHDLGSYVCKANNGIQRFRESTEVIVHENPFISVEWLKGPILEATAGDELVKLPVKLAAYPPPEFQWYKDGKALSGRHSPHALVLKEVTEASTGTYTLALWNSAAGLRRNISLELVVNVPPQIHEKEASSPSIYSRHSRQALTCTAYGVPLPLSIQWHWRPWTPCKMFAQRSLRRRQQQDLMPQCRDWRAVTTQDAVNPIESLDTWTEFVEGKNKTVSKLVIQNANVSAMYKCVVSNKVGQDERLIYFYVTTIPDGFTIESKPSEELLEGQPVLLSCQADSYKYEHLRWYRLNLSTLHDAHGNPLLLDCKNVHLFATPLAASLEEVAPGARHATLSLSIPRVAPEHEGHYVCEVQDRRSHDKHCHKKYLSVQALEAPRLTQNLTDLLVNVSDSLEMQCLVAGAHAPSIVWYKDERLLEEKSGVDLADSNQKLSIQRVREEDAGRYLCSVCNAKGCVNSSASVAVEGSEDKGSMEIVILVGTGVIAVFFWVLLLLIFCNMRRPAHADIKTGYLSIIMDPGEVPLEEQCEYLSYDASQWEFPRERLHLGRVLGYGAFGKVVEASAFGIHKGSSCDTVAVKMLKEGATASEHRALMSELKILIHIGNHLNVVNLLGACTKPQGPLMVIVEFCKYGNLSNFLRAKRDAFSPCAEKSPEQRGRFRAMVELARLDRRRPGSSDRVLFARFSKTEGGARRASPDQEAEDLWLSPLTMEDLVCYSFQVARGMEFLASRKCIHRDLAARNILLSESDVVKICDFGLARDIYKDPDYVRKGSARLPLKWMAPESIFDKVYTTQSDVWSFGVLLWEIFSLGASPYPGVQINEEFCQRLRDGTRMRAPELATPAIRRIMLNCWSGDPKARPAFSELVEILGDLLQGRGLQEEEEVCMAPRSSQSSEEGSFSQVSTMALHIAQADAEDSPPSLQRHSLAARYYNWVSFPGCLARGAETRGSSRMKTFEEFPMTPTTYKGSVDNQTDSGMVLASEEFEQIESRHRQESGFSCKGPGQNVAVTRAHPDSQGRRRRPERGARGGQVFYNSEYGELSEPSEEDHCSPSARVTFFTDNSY
Experiment [3] deals with T1, Serine/threonine-protein kinase PLK4 (Homo sapiens, UniProt O00444).
T1 sequence (O00444 whole entry): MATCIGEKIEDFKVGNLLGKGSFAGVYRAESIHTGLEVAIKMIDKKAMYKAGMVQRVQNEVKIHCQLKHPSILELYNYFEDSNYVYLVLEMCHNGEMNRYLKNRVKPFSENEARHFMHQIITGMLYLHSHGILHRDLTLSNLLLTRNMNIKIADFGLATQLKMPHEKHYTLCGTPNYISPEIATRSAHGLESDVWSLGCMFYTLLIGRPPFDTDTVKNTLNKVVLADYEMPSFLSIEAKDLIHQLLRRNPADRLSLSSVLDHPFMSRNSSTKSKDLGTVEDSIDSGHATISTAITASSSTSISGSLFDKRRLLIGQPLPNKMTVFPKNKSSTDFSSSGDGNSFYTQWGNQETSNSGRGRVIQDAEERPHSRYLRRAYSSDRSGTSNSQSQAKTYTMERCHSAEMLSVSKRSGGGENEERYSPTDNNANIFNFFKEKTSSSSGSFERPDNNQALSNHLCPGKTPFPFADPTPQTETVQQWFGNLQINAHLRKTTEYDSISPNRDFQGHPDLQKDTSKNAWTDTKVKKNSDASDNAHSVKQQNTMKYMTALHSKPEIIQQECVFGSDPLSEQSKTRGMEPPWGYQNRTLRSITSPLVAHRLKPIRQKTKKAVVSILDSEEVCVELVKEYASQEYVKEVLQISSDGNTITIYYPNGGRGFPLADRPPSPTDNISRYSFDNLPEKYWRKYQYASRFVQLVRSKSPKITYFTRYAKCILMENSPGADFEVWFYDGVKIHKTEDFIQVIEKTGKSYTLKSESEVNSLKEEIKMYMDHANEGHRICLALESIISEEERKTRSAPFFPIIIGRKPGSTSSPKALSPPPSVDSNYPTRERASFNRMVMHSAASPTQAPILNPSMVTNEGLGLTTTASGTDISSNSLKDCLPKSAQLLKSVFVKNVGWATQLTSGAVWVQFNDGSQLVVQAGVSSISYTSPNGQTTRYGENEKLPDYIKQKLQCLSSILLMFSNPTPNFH
The experiment can be described thus: Inhibition of human recombinant SAK. Summed up:
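Human kinase expressed from cDNA in Sf9 cells (baculovirus) as GST- or His-tagged protein, affinity-purified. 10 compound concentrations, 1% DMSO final, 30 °C for 80 min. Stopped with H₃PO₄, 33P incorporation counted, IC50 derived.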

Another experiment deals with T2, Aurora kinase A (Homo sapiens, UniProt O14965).
T2 sequence (O14965 whole entry): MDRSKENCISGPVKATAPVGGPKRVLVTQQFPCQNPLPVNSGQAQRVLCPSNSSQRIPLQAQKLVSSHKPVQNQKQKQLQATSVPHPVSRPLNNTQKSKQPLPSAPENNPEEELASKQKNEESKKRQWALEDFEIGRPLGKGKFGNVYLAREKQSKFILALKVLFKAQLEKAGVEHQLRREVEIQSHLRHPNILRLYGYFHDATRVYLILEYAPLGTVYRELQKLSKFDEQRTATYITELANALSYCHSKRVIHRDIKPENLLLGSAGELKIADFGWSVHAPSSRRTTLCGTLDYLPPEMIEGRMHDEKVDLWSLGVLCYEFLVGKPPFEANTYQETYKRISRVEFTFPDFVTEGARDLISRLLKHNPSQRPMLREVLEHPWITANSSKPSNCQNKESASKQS
The experiment can be described thus: Inhibition of human recombinant Aurora A. Summed up:
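Aurora-A or Aurora-B, human cDNA expressed in Sf9 cells as tagged recombinant protein, phosphorylating Tetra(LRRWSLG). Reactions used 60 mM HEPES pH 7.5, Mg2+/Mn2+ (3 mM each), 1.2 mM DTT, vanadate and 1 µM [γ-33P]ATP, ran 80 min at 30 °C and were stopped with 2% H3PO4.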

pIC50: −log10 of the molar value.

Vascular endothelial growth factor receptor 2, sequence (P35968 whole entry, the tested form may be a part): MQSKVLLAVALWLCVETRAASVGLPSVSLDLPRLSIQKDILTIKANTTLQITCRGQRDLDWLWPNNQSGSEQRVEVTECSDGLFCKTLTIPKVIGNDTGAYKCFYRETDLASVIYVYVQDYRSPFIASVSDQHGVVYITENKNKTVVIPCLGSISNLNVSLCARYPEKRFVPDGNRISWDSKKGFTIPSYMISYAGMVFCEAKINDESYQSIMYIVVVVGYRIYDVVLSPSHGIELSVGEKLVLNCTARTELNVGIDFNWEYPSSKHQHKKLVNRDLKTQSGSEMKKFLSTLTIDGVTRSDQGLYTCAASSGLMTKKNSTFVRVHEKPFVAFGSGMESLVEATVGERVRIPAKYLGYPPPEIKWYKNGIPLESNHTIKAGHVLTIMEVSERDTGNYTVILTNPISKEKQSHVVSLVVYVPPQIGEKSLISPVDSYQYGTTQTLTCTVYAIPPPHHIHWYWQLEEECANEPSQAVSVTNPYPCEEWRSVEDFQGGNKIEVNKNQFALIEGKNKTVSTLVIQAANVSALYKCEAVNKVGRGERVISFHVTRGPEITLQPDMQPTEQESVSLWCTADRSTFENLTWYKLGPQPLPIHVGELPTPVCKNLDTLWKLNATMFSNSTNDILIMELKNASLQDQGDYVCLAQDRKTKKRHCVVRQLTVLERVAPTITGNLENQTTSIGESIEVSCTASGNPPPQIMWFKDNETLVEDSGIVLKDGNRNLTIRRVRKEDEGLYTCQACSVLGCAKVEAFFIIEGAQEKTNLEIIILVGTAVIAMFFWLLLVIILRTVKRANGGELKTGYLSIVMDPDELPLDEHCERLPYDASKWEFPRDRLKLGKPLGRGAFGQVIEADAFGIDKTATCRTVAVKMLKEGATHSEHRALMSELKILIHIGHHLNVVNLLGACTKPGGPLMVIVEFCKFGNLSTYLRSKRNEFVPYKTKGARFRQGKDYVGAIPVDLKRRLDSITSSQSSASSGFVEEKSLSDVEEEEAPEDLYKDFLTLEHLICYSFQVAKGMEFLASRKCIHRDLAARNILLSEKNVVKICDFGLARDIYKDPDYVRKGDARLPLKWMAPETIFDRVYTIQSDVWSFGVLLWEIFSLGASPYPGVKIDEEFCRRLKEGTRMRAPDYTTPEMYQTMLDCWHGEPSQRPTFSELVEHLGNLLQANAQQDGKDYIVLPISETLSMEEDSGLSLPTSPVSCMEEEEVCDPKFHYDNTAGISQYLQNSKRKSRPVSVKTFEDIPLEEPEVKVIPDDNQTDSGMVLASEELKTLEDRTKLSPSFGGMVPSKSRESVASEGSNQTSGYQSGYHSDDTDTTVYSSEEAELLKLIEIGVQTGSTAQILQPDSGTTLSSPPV

A word on the pIC50: it is the negative decadic logarithm of the IC50, by convention in mol/L. In the case of `COc1cc(C2=C(c3c[nH]c4ccccc34)CNC2=O)cc(OC)c1OC`, the pIC50 in experiment [1] was 7.51; in experiment [2], 7.43; in experiment [3], 5.00; at Aurora kinase A, 4.80.

Regarding `COc1cc(C2=C(c3cn(CC(O)CO)c4ccccc34)CNC2=O)cc(OC)c1OC` (centres undefined), the pIC50 is 5.38 in experiment [1], 5.60 in experiment [2], 4.80 in experiment [3] and 4.33 on Aurora kinase A.

Take `COc1cc(C2=C(c3c[nH]c4ccccc34)C(=O)NC2)cc(OC)c1OC`: the pIC50 in experiment [1] is 4.96; in experiment [2], 5.03; in experiment [3] it was 5.11; at Aurora kinase A it was 5.49.

For the compound `COc1cc(C2=C(c3cn(C)c4ccccc34)C(=O)NC2)cc(OC)c1OC`, the pIC50 in experiment [1] is 4.82; in experiment [2], 4.96; in experiment [3], 5.04; at Aurora kinase A it was 5.49.

Regarding `COc1cc(C2=C(c3cn(COC(C)(C)C)c4ccccc34)CNC2=O)cc(OC)c1OC`, the pIC50 is 5.36 in experiment [1], 5.32 in experiment [2], 4.55 in experiment [3] and 4.52 on Aurora kinase A.

In the case of `COc1ccc(C2=C(c3c[nH]c4ccccc34)C(=O)NC2)cc1`, the pIC50 in experiment [1] is 4.89; in experiment [2] it was 5.06; in experiment [3], 4.92; on Aurora kinase A, 4.80.
